Experimental data collected from several papers.
Each line is one published result; the experiments were not run side by side.
Cell line: A549
Effect on: cell growth or viability

Structure (SMILES)	method	time	IC50
Cc1ccc(-c2ccc(O)cc2)c(C(=C2C=CC(=O)C=C2)c2ccc(O)cc2)c1C#Cc1ccc(O)cc1	MTT	48 h	17.6 µM
O=c1[nH]cc(S(=O)(=O)Nc2cccc(-c3nnc(-c4cccc(Cl)c4)o3)c2)c(=O)[nH]1	MTT	24 h	0.78 µM
Cc1c(OCC(F)(F)F)ccnc1COc1ccc(NC(=O)Nc2cc(F)cc(F)c2)cc1	MTT	72 h	7.67 µM
C=CC(=O)Nc1cc(Nc2nccc(-c3cn(C)c4ccccc34)n2)c(OC)cc1N(C)CCN(C)C	MTT	–	0.379 µM
COc1ccnc(COc2ccc(NC(=O)Nc3ccc(F)cc3)cc2)c1OC	MTT	72 h	23.3 µM
O=C(N/N=C/c1cccn1CCN1CCOCC1)Nc1cc2c(Nc3ccc(F)c(Cl)c3)ncnc2cc1O[C@H]1CCOC1	MTT	72 h	1.32 µM
COc1ccc(-c2csc(Nc3ccc4c(O)ncnc4c3)n2)cc1	MTT	–	25 µM
O=C(N/N=C/c1cccn1CCN1CCCCC1)Nc1cc2c(Nc3ccc(F)c(Cl)c3)ncnc2cc1O[C@H]1CCOC1	MTT	72 h	3.58 µM
CCN(CC)CCNC(=O)c1c(C)[nH]c(/C=C2\C(=O)Nc3ccc(F)cc32)c1C	–	72 h	4.56 µM
CC1=C(O)C(=O)C=C2C1=CC=C1[C@@]2(C)CC[C@@]2(C)[C@@H]3C[C@](C)(C(=O)OCCCCCCCCO)CC[C@]3(C)CC[C@]12C	MTT	48 h	4.13 µM
Brc1ccc(Nc2nc(NCc3ccccc3)nc(NCc3ccccc3)n2)cc1	SRB	72 h	14.9 µM
CCC(=O)Nc1cc(Nc2nc(Nc3cnn(C)c3)c3sccc3n2)c(OC)cc1N(C)CCN(C)C	MTT	–	7.06 µM
CN(C)CCCn1cccc1/C=N/NC(=O)Nc1cc2c(Nc3ccc(F)c(Cl)c3)ncnc2cc1O[C@H]1CCOC1	MTT	72 h	6.17 µM
COc1c(C)cnc(COc2ccc(NC(=O)Nc3cc(F)cc(F)c3)cc2)c1C	MTT	72 h	10.2 µM
NNc1nc(Nc2ccccc2)nc(Nc2ccc(Br)cc2)n1	SRB	72 h	> 30 µM
O=C(NC(=S)NCCCNC(=S)NC(=O)c1ccc2ccccc2c1)c1ccc2ccccc2c1	–	48 h	2.41 µM
Cc1cc(C)cc(NC(=O)NNC(=O)c2ccc(Nc3nccc(-c4ccccn4)n3)cc2)c1	MTT	24 h	> 40 µM
CC(=O)O[C@H]1C(=O)[C@@]2(C)[C@H]([C@H](OC(=O)c3ccccc3)[C@]3(O)C[C@H](OC(=O)[C@H](O)[C@@H](NC(=O)c4ccccc4)c4ccccc4)C(C)=C1C3(C)C)[C@]1(OC(C)=O)CO[C@@H]1C[C@@H]2O	SRB	–	0.03 µM
COc1cc2ncnc(Nc3ccc(F)c(Cl)c3)c2cc1NC(=O)N/N=C/c1cccn1CCCN1CCN(C)CC1	MTT	72 h	3.23 µM

Structure (SMILES)	method	time	IC50
Cc1c(NC(=O)c2ccc(C(C)(C)C)cc2)cccc1-c1cn(C)c(=O)c(Nc2ccc(C(=O)N3CCOCC3)cc2)n1	–	–	> 10 µM
CN1CCN(CCn2cccc2/C=N/NC(=O)Nc2cc3c(Nc4ccc(F)c(Cl)c4)ncnc3cc2O[C@H]2CCOC2)CC1	MTT	72 h	3.02 µM
COc1ccccc1C#CCNCC(O)COc1cccc2[nH]c3ccccc3c12 (stereo not drawn)	CCK-8	72 h	> 100 µM
Cc1ccc(C)n1-c1ccc(-c2nnc(-c3c(Cl)cccc3Cl)[nH]2)cc1	MTT	72 h	231 µM
COc1ccccc1NCC(O)COc1cccc2[nH]c3ccccc3c12 (stereo not drawn)	CCK-8	72 h	86.8 µM
C=CC(=O)Nc1cc(Nc2nc(N3CCc4sccc4C3)c3sccc3n2)c(OC)cc1N1CCN(C)CC1	MTT	–	1.96 µM
O=C(/N=C1\SCC(=O)N1C1CCCCC1)c1ccc2ccccc2c1	–	48 h	18.8 µM
COc1c(C)c(OC)c2c(c1C)OC(c1ccccc1)CC2=O (stereo not drawn)	SRB	72 h	> 50 µM
CC1=C(O)C(=O)C=C2C1=CC=C1[C@@]2(C)CC[C@@]2(C)[C@@H]3C[C@](C)(C(=O)OCCO)CC[C@]3(C)CC[C@]12C	MTT	48 h	3.19 µM
COc1cc2ncnc(Nc3ccc(F)c(Cl)c3)c2cc1NC(=O)N/N=C/CN(C)C	MTT	72 h	5.52 µM
COc1ccccc1OCCN1CCOC(COc2cccc3[nH]c4ccccc4c23)C1 (stereo not drawn)	CCK-8	72 h	> 100 µM
CC(=O)O[C@H]1C(=O)[C@@]2(C)[C@H]([C@H](OC(=O)c3ccccc3)[C@]3(O)C[C@H](OC(=O)[C@H](O)[C@@H](NC(=O)c4ccccc4)c4ccccc4)C(C)=C1C3(C)C)[C@]1(OC(C)=O)CO[C@@H]1C[C@@H]2O	CCK-8	72 h	0.0206 µM
O=C(Nc1nnnn1C1CCCCC1)c1ccc2ccccc2c1	–	48 h	1.12 µM
COc1ccccc1/C=C/CNCC(O)COc1ccc2[nH]ccc2c1 (stereo not drawn)	CCK-8	72 h	25.4 µM
COc1cccc2c1C(=O)c1c(O)c3c(c(O)c1C2=O)C[C@@](O)(C(=O)CO)C[C@@H]3O[C@H]1C[C@H](N)[C@H](O)[C@H](C)O1	MTT	48 h	2.42 µM
C=C(Cl)C(=O)Nc1cc(Nc2nc(Nc3cnn(C)c3)c3sccc3n2)c(OC)cc1N1CCN(C)CC1	MTT	–	0.655 µM
COc1ccc(-c2nn(-c3ccc(S(C)(=O)=O)cc3)cc2/C=N/N=c2\[nH]c(-c3ccc(Br)cc3)cs2)cc1	MTT	48 h	14.3 µM
COc1ccccc1CNCC(O)COc1cccc2[nH]c3ccccc3c12 (stereo not drawn)	CCK-8	72 h	13.9 µM
Cc1cccc(NC(=O)NNC(=O)c2ccc(Nc3nccc(-c4ccccn4)n3)cc2)c1	MTT	–	> 40 µM

Structure (SMILES)	method	time	IC50
CCCCC[C@H](O)CC(=O)CCc1ccc(O)c(OC)c1	SRB	–	208 µM
CN1C(=O)/C(=N\NC(=O)c2cc3ccccc3[nH]2)c2ccccc21	–	–	4.04 µM
CC(C)C[C@H](NC(=O)[C@H](Cc1ccccc1)NC(=O)c1cnccn1)B(O)O	ATP luminescence	–	0.02 µM
Oc1ncnc2cc(Nc3nc(-c4ccccc4)cs3)ccc12	MTT	–	24.7 µM
O=C(NC(=S)NCc1ccccc1)c1ccc2ccccc2c1	–	48 h	5.53 µM
CN(C)C/C=N/NC(=O)Nc1cc2c(Nc3ccc(F)c(Cl)c3)ncnc2cc1O[C@H]1CCOC1	MTT	72 h	5.38 µM
COC(C)(C)CCC[C@](C)(O)[C@H]1CC[C@]2(C)[C@@H]1[C@H](O)C[C@@H]1[C@@]3(C)CC[C@H](O)C(C)(C)[C@@H]3CC[C@]12C	MTT	72 h	4.88 µM
COc1cccc(NC(=O)CN2C(=O)/C(=C/c3ccc(F)cc3)SC2=S)c1	MTT	–	14.4 µM
CCn1c(-c2nnc(NC(=O)c3cc4c([nH]c5ccccc54)c(-c4cc(OC)c(OC)c(OC)c4)n3)s2)cc2ccccc21	MTT	72 h	10.9 µM
COc1cc(N(C)CCN(C)C)c(NC(=O)/C=C/C(C)C)cc1Nc1nc(N2CCc3sccc3C2)c2sccc2n1	MTT	–	> 50 µM
CC1=C(O)C(=O)C=C2C1=CC=C1[C@@]2(C)CC[C@@]2(C)[C@@H]3C[C@](C)(C(=O)OCCCN4C(=O)C5C=CC=CC5C4=O)CC[C@]3(C)CC[C@]12C (stereo partly drawn)	MTT	48 h	3.65 µM
COc1ccc(C(=O)O[C@@H]2CN3Cc4c(cc5c(c4OC)OCO5)[C@@]24C=C[C@H](OC)C[C@@H]34)cc1OC	WST-1	–	2.6 µM
COc1c(C)cnc(COc2ccc(NC(=O)Nc3ccc(F)cc3)cc2)c1C	MTT	72 h	13.2 µM
Cc1ccc(NC(=O)CSc2nnc(Cn3cnc4c3c(=O)n(C)c(=O)n4C)n2-c2ccccc2)cc1C	MTT	–	198 µM
CS(=O)(=O)c1ccc(-n2cc(C=N/N=c3\[nH]c(-c4ccc(Br)cc4)cs3)c(-c3ccc([N+](=O)[O-])cc3)n2)cc1	MTT	48 h	28.4 µM
C/C=C/C(=O)Nc1cc(Nc2nc(Nc3cnn(C)c3)c3sccc3n2)c(OC)cc1N(C)CCN(C)C	MTT	–	25.9 µM
COc1ccnc(COc2ccc(NC(=O)Nc3cccc(C(F)(F)F)c3)cc2)c1OC	MTT	72 h	6.65 µM
COc1cccc(/C=C2\SC(=S)N(CC(=O)Nc3ccccc3)C2=O)c1	MTT	–	32 µM
O=C(Nc1nnc(-c2cc3ccccc3[nH]2)s1)c1cc2c([nH]c3ccccc32)c(-c2ccc(Cl)cc2)n1	MTT	72 h	3.33 µM
